The values below come from ChEMBL document CHEMBL3124742, “Synthesis and biological evaluation of new carbohydrate-substituted indenoisoquinoline topoisomerase I inhibitors and improved syntheses of the experimental anticancer agents indotecan (LMP400) and indimitecan (LMP776)” (J Med Chem, 2014).

Active and inactive are the calls of the source. The calls are words filed in the database; no cut-off is given here.

System in one assay: not listed separately
Briefly: Growth inhibition of human SF539 cells. The class given is functional. To be noted: SF-539. In outline: (§1)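 NCI-60 five-dose testing, 10^-8 to 10^-4 M, given only to compounds with significant growth inhibition in the 10 μM one-dose screen. Five-dose assay may be repeated.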
In general, GI50 refers to the concentration at which growth is held to half of that of the control. The low end stands for greater sensitivity of the cells, the high end for lower sensitivity of the cells. For the compound `COc1cc2c3c(n(C[C@@H](O)[C@H](O)[C@H](O)CO)c(=O)c2cc1OC)-c1cc2c(cc1C3=O)OCO2`, the concentration for 50% growth inhibition (GI50) came to 174 nM.
`COc1cc2c3c(n(C[C@@H](O)CO)c(=O)c2cc1OC)-c1cc2c(cc1C3=O)OCO2` showed a GI50 of 32 nM.
Still for that read-out and setting: for `COc1cc2c3c(n(C[C@H](O)[C@@H](O)[C@H](O)CO)c(=O)c2cc1OC)-c1cc2c(cc1C3=O)OCO2` the value was 21 nM; for `O=C1c2ccccc2-c2c1c1ccc([N+](=O)[O-])cc1c(=O)n2C[C@@H](O)CO`, 309 nM.
With `COc1cc2c3c(n(CC(O)CO)c(=O)c2cc1OC)-c1cc2c(cc1C3=O)OCO2` (racemic), halving of growth (GI50) required 23 nM.

The next assay relates to MCF7. The experiment in a line: Growth inhibition of human MCF7 cells.
Details: not given
The format is functional. Summed up: as §1
The compound `COc1cc2c3c(n(C[C@@H](O)[C@H](O)[C@H](O)CO)c(=O)c2cc1OC)-c1cc2c(cc1C3=O)OCO2` returned a GI50 of 148 nM.
The compound `COc1cc2c3c(n(C[C@@H](O)CO)c(=O)c2cc1OC)-c1cc2c(cc1C3=O)OCO2` showed a 50% growth inhibitory concentration (GI50) of 29 nM.
Turning to `COc1cc2c3c(n(C[C@H](O)[C@@H](O)[C@H](O)CO)c(=O)c2cc1OC)-c1cc2c(cc1C3=O)OCO2`, the GI50 came to 34 nM.
`O=C1c2ccccc2-c2c1c1ccc([N+](=O)[O-])cc1c(=O)n2C[C@@H](O)CO` returned a GI50 of 56 nM.
Take `COc1cc2c3c(n(CC(O)CO)c(=O)c2cc1OC)-c1cc2c(cc1C3=O)OCO2` (racemic): the GI50 was 21 nM.

The next assay concerns HOP-62. The experiment in a line: Growth inhibition of human HOP62 cells.
Details: not given
The class given is functional. Summed up:
as §1
As to `COc1cc2c3c(n(C[C@@H](O)[C@H](O)[C@H](O)CO)c(=O)c2cc1OC)-c1cc2c(cc1C3=O)OCO2`, growth was halved (GI50) at 50100 nM.
The same measure, in the same setting: to `COc1cc2c3c(n(C[C@@H](O)CO)c(=O)c2cc1OC)-c1cc2c(cc1C3=O)OCO2` belongs 36 nM; to `COc1cc2c3c(n(C[C@H](O)[C@@H](O)[C@H](O)CO)c(=O)c2cc1OC)-c1cc2c(cc1C3=O)OCO2`, 27 nM.
Compound `O=C1c2ccccc2-c2c1c1ccc([N+](=O)[O-])cc1c(=O)n2C[C@@H](O)CO` yielded a GI50 of 347 nM.
Take `COc1cc2c3c(n(CC(O)CO)c(=O)c2cc1OC)-c1cc2c(cc1C3=O)OCO2` (racemic): halving of growth (GI50) required 31 nM.

A further assay relates to DU-145. The experiment in a line: Growth inhibition of human DU145 cells.
Details: not given
The format is functional. In outline:
as §1
`COc1cc2c3c(n(C[C@@H](O)[C@H](O)[C@H](O)CO)c(=O)c2cc1OC)-c1cc2c(cc1C3=O)OCO2` displayed a concentration for 50% growth inhibition (GI50) of 50100 nM.
Regarding `COc1cc2c3c(n(C[C@@H](O)CO)c(=O)c2cc1OC)-c1cc2c(cc1C3=O)OCO2`, the 50% growth inhibitory concentration (GI50) was found to be 40 nM.
As to `COc1cc2c3c(n(C[C@H](O)[C@@H](O)[C@H](O)CO)c(=O)c2cc1OC)-c1cc2c(cc1C3=O)OCO2`, halving of growth (GI50) required 138 nM.
`O=C1c2ccccc2-c2c1c1ccc([N+](=O)[O-])cc1c(=O)n2C[C@@H](O)CO` came in with a GI50 of 427 nM.
`COc1cc2c3c(n(CC(O)CO)c(=O)c2cc1OC)-c1cc2c(cc1C3=O)OCO2` (racemic) had a GI50 of 36 nM.

Another assay relates to OVCAR-3. Briefly: Growth inhibition of human OVCAR3 cells.
Details: not given
The class given is functional. Summed up: as §1
`COc1cc2c3c(n(C[C@@H](O)[C@H](O)[C@H](O)CO)c(=O)c2cc1OC)-c1cc2c(cc1C3=O)OCO2` had a GI50 of 50100 nM.
Same read-out and setting: for `COc1cc2c3c(n(C[C@H](O)[C@@H](O)[C@H](O)CO)c(=O)c2cc1OC)-c1cc2c(cc1C3=O)OCO2` the value was 96 nM.
In turn, `O=C1c2ccccc2-c2c1c1ccc([N+](=O)[O-])cc1c(=O)n2C[C@@H](O)CO` yielded a GI50 of 398 nM.
The compound `COc1cc2c3c(n(CC(O)CO)c(=O)c2cc1OC)-c1cc2c(cc1C3=O)OCO2` (racemic) gave a 50% growth inhibitory concentration (GI50) of 52 nM.

A further assay deals with Tyrosyl-DNA phosphodiesterase 1 (Homo sapiens, UniProt Q9NUW8). The experiment in a line: Inhibition of recombinant TDP1 (unknown origin) using N14Y as substrate after 15 mins by PAGE analysis.
Chain of Tyrosyl-DNA phosphodiesterase 1 (Q9NUW8 whole entry): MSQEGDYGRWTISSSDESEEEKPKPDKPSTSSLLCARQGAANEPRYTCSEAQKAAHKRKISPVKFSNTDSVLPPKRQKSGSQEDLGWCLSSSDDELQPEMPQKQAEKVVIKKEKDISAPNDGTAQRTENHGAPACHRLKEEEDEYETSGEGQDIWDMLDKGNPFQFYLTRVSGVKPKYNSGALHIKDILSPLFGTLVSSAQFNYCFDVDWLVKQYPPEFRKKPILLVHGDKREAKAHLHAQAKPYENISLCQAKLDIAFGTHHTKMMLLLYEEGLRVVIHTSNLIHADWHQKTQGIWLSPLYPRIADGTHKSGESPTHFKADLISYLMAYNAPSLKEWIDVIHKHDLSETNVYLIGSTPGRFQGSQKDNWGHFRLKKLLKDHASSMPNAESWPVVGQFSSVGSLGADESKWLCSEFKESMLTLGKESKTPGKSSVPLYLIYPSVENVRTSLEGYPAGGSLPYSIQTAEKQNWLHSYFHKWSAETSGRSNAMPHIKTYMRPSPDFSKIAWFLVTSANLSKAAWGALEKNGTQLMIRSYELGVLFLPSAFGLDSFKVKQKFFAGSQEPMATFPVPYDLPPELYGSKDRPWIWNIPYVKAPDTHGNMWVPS
Details: not given
Summed up:
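Substrate is a 5'-[32P]-labelled single-stranded oligonucleotide with a 3'-phosphotyrosine (N14Y). It is incubated with 5 pM recombinant TDP1 ± test compound for 15 min at room temperature. Read-out is a gel.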
The IC50 is the point on the concentration scale where inhibition reaches its midpoint. With `COc1cc2c3c(n(C[C@@H](O)[C@H](O)[C@H](O)CO)c(=O)c2cc1OC)-c1cc2c(cc1C3=O)OCO2`, the IC50 is > 111000 nM.
As for `COc1cc2c3c(n(C[C@@H](O)CO)c(=O)c2cc1OC)-c1cc2c(cc1C3=O)OCO2`, the IC50 was > 111000 nM.
Turning to `COc1cc2c3c(n(C[C@H](O)[C@@H](O)[C@H](O)CO)c(=O)c2cc1OC)-c1cc2c(cc1C3=O)OCO2`, the IC50 is > 111000 nM.
`O=C1c2ccccc2-c2c1c1ccc([N+](=O)[O-])cc1c(=O)n2C[C@@H](O)CO`: the half-inhibitory concentration (IC50) was > 111000 nM.
For `COc1cc2c3c(n(CC(O)CO)c(=O)c2cc1OC)-c1cc2c(cc1C3=O)OCO2` (racemic), the IC50 is > 111000 nM.

For another assay, the target named is T1, DNA topoisomerase 1 (Homo sapiens) (UniProt P11387).
T1 sequence (whole entry): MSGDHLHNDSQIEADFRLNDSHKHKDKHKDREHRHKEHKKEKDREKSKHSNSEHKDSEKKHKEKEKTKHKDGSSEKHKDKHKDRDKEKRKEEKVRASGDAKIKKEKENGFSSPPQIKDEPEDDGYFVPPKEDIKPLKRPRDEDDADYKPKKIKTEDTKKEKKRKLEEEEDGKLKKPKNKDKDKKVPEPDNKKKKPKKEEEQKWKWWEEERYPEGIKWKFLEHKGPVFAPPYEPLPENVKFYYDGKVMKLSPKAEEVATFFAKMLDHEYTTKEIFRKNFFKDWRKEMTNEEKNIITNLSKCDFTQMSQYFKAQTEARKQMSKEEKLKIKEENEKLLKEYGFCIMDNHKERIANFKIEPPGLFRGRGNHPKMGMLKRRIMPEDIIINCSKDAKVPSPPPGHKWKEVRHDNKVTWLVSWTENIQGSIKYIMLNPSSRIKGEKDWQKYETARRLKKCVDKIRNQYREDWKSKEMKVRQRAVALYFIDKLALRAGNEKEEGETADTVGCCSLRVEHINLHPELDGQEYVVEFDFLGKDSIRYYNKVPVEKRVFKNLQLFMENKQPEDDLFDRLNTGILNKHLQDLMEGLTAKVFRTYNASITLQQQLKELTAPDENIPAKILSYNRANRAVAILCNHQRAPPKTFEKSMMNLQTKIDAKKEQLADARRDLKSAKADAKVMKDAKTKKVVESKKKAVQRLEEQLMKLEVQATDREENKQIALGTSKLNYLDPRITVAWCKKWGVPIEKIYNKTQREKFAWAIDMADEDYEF
Briefly: Inhibition of recombinant topoisomerase-1 (unknown origin) assessed as inhibition of 3'-[32P]-labeled DNA cleavage at 0.1 to 100 uM after 20 mins by PAGE analysis relative to control.
Details: not given
As usually defined, the inhibition is the percentage by which the read-out fell short of the control. Take `COc1cc2c3c(n(C[C@@H](O)[C@H](O)[C@H](O)CO)c(=O)c2cc1OC)-c1cc2c(cc1C3=O)OCO2`: the inhibition was 75%.
On to `COc1cc2c3c(n(C[C@@H](O)CO)c(=O)c2cc1OC)-c1cc2c(cc1C3=O)OCO2`, for which the inhibition entry is “Active”.
As to `COc1cc2c3c(n(C[C@H](O)[C@@H](O)[C@H](O)CO)c(=O)c2cc1OC)-c1cc2c(cc1C3=O)OCO2`, the inhibition entry was “Active”.
In the case of `O=C1c2ccccc2-c2c1c1ccc([N+](=O)[O-])cc1c(=O)n2C[C@@H](O)CO`, the inhibition was determined as 75%.
`COc1cc2c3c(n(CC(O)CO)c(=O)c2cc1OC)-c1cc2c(cc1C3=O)OCO2` (racemic): the inhibition result is “Active”.

A further assay relates to UACC-62. Briefly: Growth inhibition of human UACC62 cells. The class given is functional.
Details: not given
Summed up:
as §1
For the compound `COc1cc2c3c(n(C[C@@H](O)[C@H](O)[C@H](O)CO)c(=O)c2cc1OC)-c1cc2c(cc1C3=O)OCO2`, halving of growth (GI50) required 155 nM.
Compound `COc1cc2c3c(n(C[C@H](O)[C@@H](O)[C@H](O)CO)c(=O)c2cc1OC)-c1cc2c(cc1C3=O)OCO2` registered a GI50 of 52 nM.

Another assay relates to HCT-116. The experiment in a line: Growth inhibition of human HCT116 cells. The format is functional.
Details: not given
In outline: as §1
In turn, `COc1cc2c3c(n(C[C@@H](O)[C@H](O)[C@H](O)CO)c(=O)c2cc1OC)-c1cc2c(cc1C3=O)OCO2` registered a GI50 of 355 nM.
Turning to `COc1cc2c3c(n(C[C@@H](O)CO)c(=O)c2cc1OC)-c1cc2c(cc1C3=O)OCO2`, the GI50 amounted to 36 nM.
Compound `COc1cc2c3c(n(C[C@H](O)[C@@H](O)[C@H](O)CO)c(=O)c2cc1OC)-c1cc2c(cc1C3=O)OCO2` showed a concentration for 50% growth inhibition (GI50) of 59 nM.
On the same count and under the same terms, for `O=C1c2ccccc2-c2c1c1ccc([N+](=O)[O-])cc1c(=O)n2C[C@@H](O)CO` the value was 138 nM; for `COc1cc2c3c(n(CC(O)CO)c(=O)c2cc1OC)-c1cc2c(cc1C3=O)OCO2` (racemic), 26 nM.

A further assay has as its system SN12C. The experiment in a line: Growth inhibition of human SN12C cells. The class given is functional.
Details: not given
Summed up: as §1
In turn, `COc1cc2c3c(n(C[C@@H](O)[C@H](O)[C@H](O)CO)c(=O)c2cc1OC)-c1cc2c(cc1C3=O)OCO2` showed a GI50 of 234 nM.
The compound `COc1cc2c3c(n(C[C@@H](O)CO)c(=O)c2cc1OC)-c1cc2c(cc1C3=O)OCO2` gave a GI50 of 37 nM.
`COc1cc2c3c(n(C[C@H](O)[C@@H](O)[C@H](O)CO)c(=O)c2cc1OC)-c1cc2c(cc1C3=O)OCO2` had a concentration for 50% growth inhibition (GI50) of 85 nM.
Take `O=C1c2ccccc2-c2c1c1ccc([N+](=O)[O-])cc1c(=O)n2C[C@@H](O)CO`: it took 380 nM to inhibit growth by half (GI50).
On to `COc1cc2c3c(n(CC(O)CO)c(=O)c2cc1OC)-c1cc2c(cc1C3=O)OCO2` (racemic), for which the GI50 amounted to 35 nM.

System in the next assay: not listed separately
Briefly: Cytotoxicity against human NCI60 cells assessed as cell growth at 10 uM relative to vehicle-treated control. The class given is functional. To be noted: read-out: Activity. In outline:
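NCI-60 one-dose screen: roughly 60 human cancer cell lines exposed to 10^-5 M (10 μM) compound. Value is growth percent of treated cells relative to vehicle-treated control, averaged across the panel.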
With `COc1cc2c3c(n(C[C@@H](O)[C@H](O)[C@H](O)CO)c(=O)c2cc1OC)-c1cc2c(cc1C3=O)OCO2`, the growth at 10 µM was determined as 52.8%.
Regarding `COc1cc2c3c(n(C[C@@H](O)CO)c(=O)c2cc1OC)-c1cc2c(cc1C3=O)OCO2`, the growth at 10 µM came to 31.6%.
Still for that read-out and setting: for `COc1cc2c3c(n(C[C@H](O)[C@@H](O)[C@H](O)CO)c(=O)c2cc1OC)-c1cc2c(cc1C3=O)OCO2` the value was 5.32%; for `O=C1c2ccccc2-c2c1c1ccc([N+](=O)[O-])cc1c(=O)n2C[C@@H](O)CO`, -27%.
On to `COc1cc2c3c(n(CC(O)CO)c(=O)c2cc1OC)-c1cc2c(cc1C3=O)OCO2` (racemic), for which the growth at 10 µM was 27.1%.
